Source: PubChem BioAssay (Sanford-Burnham Center for Chemical Genomics)
HKDC1 act = HKDC1 (human) hexokinase activation. recombinant HKDC1, G6PDH/diaphorase resazurin fluorescence; active compounds read low. 340,000 compounds, 0.056% hits. Q2TB90. activity change, negative = activation, % at 20 µM. AID 493187;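 active = activation of 40% or more at 20 µM, a change of -40% or lower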
Target sequence (Q2TB90 whole entry, looked up): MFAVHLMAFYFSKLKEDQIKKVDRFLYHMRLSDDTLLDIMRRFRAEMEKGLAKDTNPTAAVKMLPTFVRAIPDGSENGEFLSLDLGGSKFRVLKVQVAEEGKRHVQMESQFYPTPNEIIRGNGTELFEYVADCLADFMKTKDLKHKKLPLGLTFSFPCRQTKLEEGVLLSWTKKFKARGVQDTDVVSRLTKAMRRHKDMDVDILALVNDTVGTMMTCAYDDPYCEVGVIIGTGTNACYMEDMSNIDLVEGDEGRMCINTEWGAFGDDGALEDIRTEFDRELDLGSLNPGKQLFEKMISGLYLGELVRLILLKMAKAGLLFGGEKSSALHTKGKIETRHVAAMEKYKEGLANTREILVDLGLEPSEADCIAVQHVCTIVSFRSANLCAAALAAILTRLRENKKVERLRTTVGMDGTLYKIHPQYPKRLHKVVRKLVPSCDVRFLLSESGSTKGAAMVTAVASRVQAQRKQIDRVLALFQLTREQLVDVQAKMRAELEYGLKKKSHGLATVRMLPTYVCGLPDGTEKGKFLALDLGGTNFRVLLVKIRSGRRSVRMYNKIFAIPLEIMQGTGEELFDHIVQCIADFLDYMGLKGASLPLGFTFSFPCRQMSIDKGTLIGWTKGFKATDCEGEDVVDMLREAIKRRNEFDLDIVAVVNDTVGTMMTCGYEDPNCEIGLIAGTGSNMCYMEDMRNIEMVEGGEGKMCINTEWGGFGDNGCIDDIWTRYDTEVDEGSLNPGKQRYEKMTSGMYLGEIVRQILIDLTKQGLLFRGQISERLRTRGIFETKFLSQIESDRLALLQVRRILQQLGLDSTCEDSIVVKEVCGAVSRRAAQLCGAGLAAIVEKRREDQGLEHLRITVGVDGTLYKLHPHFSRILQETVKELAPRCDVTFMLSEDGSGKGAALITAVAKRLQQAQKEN
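System: in-house human HKDC1 enzyme, G6PDH and diaphorase coupling enzymes; Quantity: 5 µg/mL HKDC1 final; Buffer or medium: Tris/MgCl2 buffer, pH 8.0; Dosing: single compound dose of 20 µM, 1% DMSO final; Times: 90 min reaction at room temperature, dark; Detection: coupled resazurin-to-resorufin fluorescence, Ex 525/Em 613 nm.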
Numbers stand for hits; n = inactive. Not all results are given here.

SMILES | HKDC1 act
COc1ccccc1N(C)S(=O)(=O)c1ccc(Cl)c(C(=O)NCC2(N(C)C)CCCCC2)c1 | n
O=C1C=CC(=O)C(C2=C3C(=O)N(CCc4ccccc4)CC(=O)N3CCC2)=C1 | n
CCCCC(CC)CN=C(N)NC(N)=NCCCCCCN=C(N)NC(N)=NCC(CC)CCCC (stereo not drawn) | n
CCc1ccc(S(=O)(=O)Nc2ccc(O)c3ccccc23)cc1 | n
COc1cc2c(cc1OC)-c1cc(NCc3ccccn3)nc(=O)n1CC2 | n
Cc1cc(C(=O)N=Nc2c(O)n(C(C)C)c3ccccc23)n[nH]1 | n
Cc1ccc(N=Nc2ccc(O)c3ncccc23)cc1C | -43
COc1ccc(C2=NNC(=Nc3cc(S(=O)(=O)N(C)C)ccc3C)SC2)c(OC)c1 | -125
CN(C)S(=O)(=O)c1cccc(N=C2NN=C(c3ccccc3)CS2)c1 | -281
COc1cc2c(C#N)c(N3CCc4ccccc4C3)nc(N)c2c(N)n1 | n
Oc1ccc(O)c(Cc2nc3ccccc3[nH]2)c1 | n
CC(=O)c1ccc(NC(=O)c2ccc3nc(-c4ccco4)c(-c4ccco4)nc3c2)cc1 | n
O=C(O)c1cc(O)c2c(c1)[C@@H]([C@H]1c3cc(C(=O)O)cc(O)c3C(=O)c3c(O[C@@H]4O[C@H](CO)[C@@H](O)[C@H](O)[C@H]4O)cccc31)c1cccc(O[C@@H]3O[C@H](CO)[C@@H](O)[C@H](O)[C@H]3O)c1C2=O | n
CC1=NOC(=O)/C1=C\c1ccc(-c2cccc(Cl)c2)o1 | n
CNCc1ccccc1Sc1cc(O)ccc1O | n
O=C(CSc1nc(-c2ccc(F)cc2)nc2c1Cc1ccccc1O2)Nc1cccc(C(=O)O)c1 | n
O=C(O)c1cc(O)c2c(c1)[C@H]([C@H]1c3cc(C(=O)O)cc(O)c3C(=O)c3c(O[C@@H]4O[C@H](CO)[C@@H](O)[C@H](O)[C@H]4O)cccc31)c1cccc(OC3O[C@H](CO)[C@@H](O)[C@H](O)[C@H]3O)c1C2=O (stereo partly drawn) | n
O=C(OCC(=O)N1CCN(C(=O)c2ccco2)CC1)c1cc(-c2ccccc2)nc2ccccc12 | n
N=C1/C(=C\c2coc3ccccc3c2=O)C(=O)N=C2SC(c3ccncc3)=NN12 | n
CCOC(=O)c1sc(NC(=O)CSc2nnc(Cc3ccccc3)o2)c(C#N)c1C | -40
Cc1ccc2cc(C=C(C#N)C#N)c(N3CCCCC3)nc2c1 | n
CCC1C/C(=C\c2cccnc2)C(=O)/C(=C/c2cccnc2)C1 (stereo not drawn) | n
O=C(O)c1cccc(-n2cccc2/C=C2/NC(=O)N(c3ccc(Cl)cc3)C2=O)c1 | n
Cc1ccc2c(c1C)NC(C(=O)O)C1CC=CC21 (stereo not drawn) | n
O=c1cc(O)c2sc(Nc3ccc(Cl)c(F)c3)nc2[nH]1 | n
SMILES | HKDC1 act
CC1C/C(=C/c2ccncc2)C(=O)/C(=C/c2ccncc2)C1 (stereo not drawn) | n
Cc1c(N=C2C=CC(=O)c3ccccc32)c(=O)n(-c2ccccc2)n1C | n
CCN(CC)c1ccc2c(c1)oc(=O)c1c(Cl)cc(=O)oc12 | n
NC(=NCCCCCCN=C(N)/N=C(\N)Nc1ccc(Cl)cc1)/N=C(\N)Nc1ccc(Cl)cc1 | n
Cc1ccc(S(=O)(=O)N2CCN(C(=O)CN3C(=O)NC4(CCCCC4)C3=O)CC2)c(C)c1 | n
O=C(Nc1ccc2nc(-c3ccco3)c(-c3ccco3)nc2c1)N1CCN(c2ccccn2)CC1 | n
COc1ccc(C2=CC3=C(Br)C(=O)C(C)(OC(=O)c4cccs4)C(=O)C3=CO2)cc1 (stereo not drawn) | n
O=C1/C(=C/Nc2cccc([N+](=O)[O-])c2)CCc2ccccc21 | n
CCOC(=O)c1cc(-c2ccc(/C=C3/C(=O)N(c4ccc(C(=O)O)cc4)N=C3C)o2)ccc1Cl | n
C[n+]1c2cc(N)ccc2cc2ccc(N)cc21 | n
O=C1CSC(=S)N1Nc1ccccc1 | -44
CCOc1ccc2c(c1)C(NC(C)=O)C(=O)N2CCN1CCOCC1 (stereo not drawn) | n
CCOC(=O)C1=C(O)c2ccccc2C(=O)/C1=C\c1ccc(C)cc1 | n
NC(=O)[C@H]1CC2(CC(c3cccc(NC(=O)[C@H]4CCC(=O)N4)c3)=NO2)CN1C(=O)c1ccccc1 (stereo partly drawn) | n
CCOC(=O)C1CCN(C(=O)Nc2ccc3nc(-c4ccco4)c(-c4ccco4)nc3c2)CC1 | n
COc1cc(N=c2ssnc2Cl)cc(OC)c1OC | -100
CCN(CC)c1ccc(/C=N/NC(=O)c2cccc(S(=O)(=O)Nc3ccccc3OC)c2)c(O)c1 | -43
O=C(OCC(=O)N1CCN(C(=O)c2ccco2)CC1)c1cc(-c2ccco2)nc2ccccc12 | n
COc1cc(/C=C2\SC(=O)N(c3cccc(Cl)c3)C2=O)cc([N+](=O)[O-])c1O | n
O=Cc1ccc(Sc2nnc(-c3ccccc3)o2)c([N+](=O)[O-])c1 | n
Cc1ccc(S(=O)(=O)/N=C2\C=C(Nc3cccc(C(=O)O)c3)C(=O)c3ccccc32)c(C)c1 | n
CC(C)c1nc2oc3c(NCC4CCCO4)ncnc3c2c2c1COC(C)(C)C2 (stereo not drawn) | n
CCCCNCCOCCOc1ccccc1-c1ccccc1 | -59
COC(=O)c1c(NC(C)=O)sc(Cc2ccccc2)c1C | -77
CCCN(CCC)C(=O)c1cc([N+](=O)[O-])cc2c1-c1ccc([N+](=O)[O-])cc1C2=C(C#N)C#N | n
SMILES | HKDC1 act
Nc1nc(N2CCN(c3ccccn3)CC2)nc2ccccc12 | -58
COc1cc(OC)c(OC)cc1CCC(C)NCCC(c1ccccc1)c1ccccc1 (stereo not drawn) | n
COc1ccc(C(=O)/C=C/Sc2nc3ccccc3o2)cc1 | n
CC(=O)N1CCN(C2c3cccc4cccc(c34)C2NS(=O)(=O)c2ccccc2)CC1 (stereo not drawn) | -49
CC(=O)Nc1ccc(C2=NNC(=Nc3cccc(S(=O)(=O)N(C)C)c3)SC2)cc1 | -284
O=S(=O)(Nc1ccc(O)c2ccccc12)c1ccc(F)cc1 | n
CCC(=O)OC1(C)C(=O)C2=COC(c3ccc(OC)cc3)=CC2=C(Br)C1=O (stereo not drawn) | n
